For assay [1], the target named is T1, Prostaglandin G/H synthase 1 (Ovis aries, UniProt P05979).
T1 sequence (P05979 whole entry): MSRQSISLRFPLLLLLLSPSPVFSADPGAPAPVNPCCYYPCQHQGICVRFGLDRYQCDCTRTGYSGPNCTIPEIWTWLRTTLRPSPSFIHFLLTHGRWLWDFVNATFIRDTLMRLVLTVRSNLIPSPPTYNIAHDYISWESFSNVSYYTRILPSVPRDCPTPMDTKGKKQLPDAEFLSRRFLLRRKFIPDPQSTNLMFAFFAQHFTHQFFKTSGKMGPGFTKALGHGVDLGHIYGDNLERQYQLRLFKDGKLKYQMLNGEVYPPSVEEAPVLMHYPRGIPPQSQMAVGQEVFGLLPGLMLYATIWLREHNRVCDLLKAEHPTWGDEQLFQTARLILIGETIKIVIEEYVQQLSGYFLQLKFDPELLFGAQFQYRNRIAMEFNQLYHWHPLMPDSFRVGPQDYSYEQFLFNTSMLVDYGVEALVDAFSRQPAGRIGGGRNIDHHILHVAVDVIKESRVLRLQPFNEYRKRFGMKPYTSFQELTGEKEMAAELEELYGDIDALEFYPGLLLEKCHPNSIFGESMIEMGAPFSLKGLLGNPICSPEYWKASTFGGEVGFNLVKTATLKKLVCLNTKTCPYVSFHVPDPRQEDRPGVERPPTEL
Put plainly: Inhibition of ovine Prostaglandin G/H synthase 1. Put shortly:
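Ovine COX-1 with heme in 0.1 M Tris-HCl pH 8.0, 5 mM EDTA, 2 mM phenol. Test drug from DMSO stock at 0.001–100 μM final, preincubated 5 min at 37 °C. Arachidonic acid added, stopped with 1 M HCl after 2 min. IC50 from concentration–inhibition curve, duplicate determinations.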

Assay [2] is filed under the species Rattus norvegicus. The experiment in a line: Percent inhibition of analgesic activity in a rat model 4% NaCl-induced abdominal constriction assay at 60 min. It counts as functional, Abdomen. Put shortly: (§1)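 Male Sprague-Dawley rats given test compound orally at 5 mg/kg. Writhing (abdominal constriction) induced by 4% NaCl. Inhibition of writhing scored at 30 or 60 min after dosing. Mean ± SEM, n = 4-6.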

Assay [3] deals with T2, Prostaglandin G/H synthase 2 (Rattus norvegicus) (UniProt P35355).
T2 sequence (whole entry): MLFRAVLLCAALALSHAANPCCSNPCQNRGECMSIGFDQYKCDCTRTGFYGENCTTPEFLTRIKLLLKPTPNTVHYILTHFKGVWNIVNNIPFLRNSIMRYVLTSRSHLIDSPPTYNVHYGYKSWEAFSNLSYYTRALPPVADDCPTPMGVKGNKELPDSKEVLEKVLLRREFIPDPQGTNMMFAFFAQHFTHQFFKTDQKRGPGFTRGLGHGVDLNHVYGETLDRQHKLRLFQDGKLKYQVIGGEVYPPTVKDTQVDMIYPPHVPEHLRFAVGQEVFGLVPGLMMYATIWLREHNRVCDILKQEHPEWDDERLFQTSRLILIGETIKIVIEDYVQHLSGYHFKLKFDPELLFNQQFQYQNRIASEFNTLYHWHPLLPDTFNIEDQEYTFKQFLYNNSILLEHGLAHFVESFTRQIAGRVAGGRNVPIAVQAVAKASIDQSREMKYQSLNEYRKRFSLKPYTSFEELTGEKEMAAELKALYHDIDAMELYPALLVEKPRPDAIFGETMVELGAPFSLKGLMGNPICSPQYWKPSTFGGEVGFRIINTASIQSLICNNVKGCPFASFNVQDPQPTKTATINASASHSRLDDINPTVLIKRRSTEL

The species named for assay [4] is Rattus norvegicus. The experiment in a line: Percent inhibition of analgesic activity in a rat model 4% NaCl-induced abdominal constriction assay at 30 min. It is filed as functional, Abdomen. In a few lines:
as §1

Molecules are shown by their SMILES.

IC50, Inhibition and ID50 data for 35 compounds are collected here from ChEMBL document CHEMBL1138661, “Design, synthesis, and structure-activity relationship studies of 3,4,6-triphenylpyran-2-ones as selective cyclooxygenase-2 inhibitors” (J Med Chem, 2004).

As for `CS(=O)(=O)c1ccc(-c2c(-c3ccccc3)cc(-c3ccc(O)cc3)oc2=O)cc1`, in assay [1], the IC50 (commonly the concentration that gives 50% inhibition) is more than 100 µM.

`CS(=O)(=O)c1ccc(-c2cc(-c3ccc(C(F)(F)F)cc3)oc(=O)c2-c2ccccc2)cc1` came in with an IC50 in assay [1] of 25.3 µM.

On to `CS(=O)(=O)c1ccc(-c2cc(-c3ccccc3)oc(=O)c2-c2cccnc2)cc1`, for which it took 3.2 µM to reach half-maximal inhibition in assay [1] (IC50).

For `COc1ccc(-c2cc(-c3ccccc3)c(-c3ccc(S(C)(=O)=O)cc3)c(=O)o2)cc1`, the Inhibition (in general, the share of the control response that was lost under treatment) in the assay listed under Rattus norvegicus [2] amounted to 69%; in the assay listed under Rattus norvegicus [4], 37.5%. Further, the ID50 in assay [3] was found to be 19.2 mg/kg. Moreover, in assay [1], the IC50 was more than 100 µM.

In the assay listed under Rattus norvegicus [4], `Cc1ccc(-c2cc(C(F)(F)F)nn2-c2ccc(S(N)(=O)=O)cc2)cc1` [CELECOXIB] returned an Inhibition of 69.33%.

In assay [1], `CCOc1ccc(-c2cc(-c3ccc(S(C)(=O)=O)cc3)c(-c3ccccc3)c(=O)o2)cc1` yielded an IC50 of 31.6 µM.

With `CCOc1ccc(-c2cc(-c3ccccc3)c(-c3ccc(N=[N+]=[N-])cc3)c(=O)o2)cc1`, the 50% inhibitory concentration (IC50) in assay [1] is more than 100 µM.

Consider `CS(=O)(=O)c1ccc(-c2c(-c3cccnc3)cc(-c3ccccc3)oc2=O)cc1`, for which 3 µM corresponded to half-maximal inhibition in assay [1] (IC50).

Compound `CSc1ccc(-c2cc(-c3ccccc3)c(-c3ccc(N=[N+]=[N-])cc3)c(=O)o2)cc1` gave an IC50 in assay [1] of 30 µM.

As for `CSc1ccc(-c2cc(-c3ccccc3)c(-c3ccc(S(C)(=O)=O)cc3)c(=O)o2)cc1`, the Inhibition in the assay listed under Rattus norvegicus [2] is 64.7%; in the assay listed under Rattus norvegicus [4], 72%. Also, the ID50 in assay [3] was found to be 7.9 mg/kg. Further, inhibition in assay [1] was half-maximal at 37.7 µM (IC50).

For the compound `COc1ccc(-c2cc(-c3ccccc3)c(-c3ccc(N=[N+]=[N-])cc3)c(=O)o2)cc1`, the Inhibition in the assay filed under Rattus norvegicus [2] is given as 55.5%; in the assay filed under Rattus norvegicus [4] it was 47.2%. In assay [3], this compound registered an ID50 of 5.6 mg/kg. In assay [1], the IC50 was more than 100 µM.

On to `CCOc1ccc(-c2cc(-c3ccccc3)c(-c3ccc(S(C)(=O)=O)cc3)c(=O)o2)cc1`, for which the Inhibition in the assay listed under Rattus norvegicus [2] was found to be 75%; in the assay listed under Rattus norvegicus [4], 58.3%. The compound further displayed an ID50 in assay [3] of 5.6 mg/kg. This compound also had an IC50 in assay [1] of more than 100 µM.

The compound `CCOc1ccc(-c2cc(-c3ccc(S(C)(=O)=O)cc3)c(-c3ccc(F)cc3)c(=O)o2)cc1` gave a half-inhibitory concentration (IC50) in assay [1] of 1.07 µM.

`CS(=O)(=O)c1ccc(-c2cc(-c3ccccc3)oc(=O)c2-c2ccncc2)cc1` returned an IC50 in assay [1] of more than 100 µM.

The compound `CCc1ccc(-c2cc(-c3ccccc3)c(-c3ccc(S(C)(=O)=O)cc3)c(=O)o2)cc1` gave an IC50 in assay [1] of more than 100 µM.

Turning to `COc1ccc(-c2cc(-c3ccc(F)cc3)c(-c3ccc(S(C)(=O)=O)cc3)c(=O)o2)cc1`, the IC50 in assay [1] turned out to be 20 µM.

`COc1ccc(-c2cc(-c3ccc(S(C)(=O)=O)cc3)c(-c3cccnc3)c(=O)o2)cc1` gave an IC50 in assay [1] of 0.15 µM.

In the case of `CS(=O)(=O)c1ccc(-c2cc(-c3ccccc3)oc(=O)c2-c2ccccc2)cc1`, in assay [1], the IC50 was more than 100 µM.

`COc1ccc(-c2cc(-c3cccnc3)c(-c3ccc(S(C)(=O)=O)cc3)c(=O)o2)cc1`: inhibition in assay [1] was half-maximal at 0.44 µM (IC50).

`Cc1ccc(-c2cc(-c3ccccc3)c(-c3ccc(S(C)(=O)=O)cc3)c(=O)o2)cc1` came in with an IC50 in assay [1] of more than 100 µM.

`COc1ccc(-c2cc(-c3ccc(S(C)(=O)=O)cc3)c(-c3ccncc3)c(=O)o2)cc1`: the Inhibition in the assay filed under Rattus norvegicus [2] worked out at 55%; in the assay listed under Rattus norvegicus [4] it was 58.3%. The ID50 in assay [3] is 21.4 mg/kg. The same compound showed an IC50 in assay [1] of more than 100 µM.

The compound `CS(=O)(=O)c1ccc(-c2c(-c3ccccc3)cc(-c3ccc([N+](=O)[O-])cc3)oc2=O)cc1` had an IC50 in assay [1] of more than 100 µM.

Consider `COc1ccc(-c2cc(-c3ccc(S(C)(=O)=O)cc3)c(-c3ccc(F)cc3)c(=O)o2)cc1`, for which the concentration for half-maximal inhibition (IC50) in assay [1] was found to be 10.7 µM.

On to `CSc1ccc(-c2cc(-c3ccc(F)cc3)c(-c3ccc(S(C)(=O)=O)cc3)c(=O)o2)cc1`, for which the IC50 in assay [1] is more than 100 µM.

Take `CCOc1ccc(-c2cc(-c3ccc(F)cc3)c(-c3ccc(S(C)(=O)=O)cc3)c(=O)o2)cc1`: inhibition in assay [1] was half-maximal at 3.2 µM (IC50).

`Cc1ccc(-c2cc(-c3ccc(S(C)(=O)=O)cc3)c(-c3ccccc3)c(=O)o2)cc1` gave an IC50 in assay [1] of more than 100 µM.

`CS(=O)(=O)c1ccc(-c2c(-c3ccccc3)cc(-c3ccccc3)oc2=O)cc1`: the IC50 in assay [1] is more than 100 µM.

Consider `CS(=O)(=O)c1ccc(-c2c(-c3ccccc3)cc(-c3ccc(F)cc3)oc2=O)cc1`, for which the IC50 in assay [1] is more than 100 µM.

For the compound `CCc1ccc(-c2cc(-c3ccc(S(C)(=O)=O)cc3)c(-c3ccccc3)c(=O)o2)cc1`, the IC50 in assay [1] was more than 100 µM.

`CS(=O)(=O)c1ccc(-c2c(-c3ccccc3)cc(-c3ccc(N)cc3)oc2=O)cc1` yielded an IC50 in assay [1] of 32.5 µM.

As to `CS(=O)(=O)c1ccc(-c2c(-c3ccccc3)cc(-c3ccc(C(F)(F)F)cc3)oc2=O)cc1`, the IC50 in assay [1] is more than 100 µM.

`COc1ccc(-c2cc(-c3ccc(S(C)(=O)=O)cc3)c(-c3ccccc3)c(=O)o2)cc1`: in assay [1], the IC50 amounted to 31.5 µM.

Regarding `CSc1ccc(-c2cc(-c3ccc(S(C)(=O)=O)cc3)c(-c3ccccc3)c(=O)o2)cc1`, in assay [1], the IC50 stood at 31.2 µM.

Take `CS(=O)(=O)c1ccc(-c2cc(-c3ccc(F)cc3)oc(=O)c2-c2ccccc2)cc1`: in assay [1], the half-inhibitory concentration (IC50) was determined as 11 µM.

Regarding `CS(=O)(=O)c1ccc(-c2cc(-c3ccccc3)c(-c3ccccc3)c(=O)o2)cc1`, the IC50 in assay [1] is more than 100 µM.
